# Reference: ChEMBL document CHEMBL1165965, “Synthesis and structure-activity relationships of 1,2,3,4-tetrahydropyrido[2,3-b]pyrazines as potent and selective inhibitors of the anaplastic lymphoma kinase” (Bioorg Med Chem, 2010)
# Tests used:
# [1] = target: T1, Serine/threonine-protein kinase Nek2 (Homo sapiens) (UniProt P51955); experiment: Inhibition of NEK2 at 1 uM
# T1 sequence (whole entry): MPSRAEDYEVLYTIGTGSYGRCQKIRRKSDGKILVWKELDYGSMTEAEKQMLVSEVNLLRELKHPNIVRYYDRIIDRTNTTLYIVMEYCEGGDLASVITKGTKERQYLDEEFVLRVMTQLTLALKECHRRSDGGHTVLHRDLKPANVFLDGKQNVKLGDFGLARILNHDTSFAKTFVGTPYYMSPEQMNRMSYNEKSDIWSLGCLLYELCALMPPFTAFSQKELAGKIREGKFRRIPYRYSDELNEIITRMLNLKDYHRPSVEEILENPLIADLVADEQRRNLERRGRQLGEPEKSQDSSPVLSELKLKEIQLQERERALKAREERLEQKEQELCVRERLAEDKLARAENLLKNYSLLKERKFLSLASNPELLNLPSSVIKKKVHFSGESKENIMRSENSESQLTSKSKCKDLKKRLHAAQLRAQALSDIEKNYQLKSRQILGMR
# [2] = target: 5'-AMP-activated protein kinase catalytic subunit alpha-1 (Homo sapiens) (UniProt Q13131); experiment: Inhibition of AMPK-alpha1 at 1 uM
# Sequence of 5'-AMP-activated protein kinase catalytic subunit alpha-1 (Homo sapiens) (Q13131 whole entry, looked up): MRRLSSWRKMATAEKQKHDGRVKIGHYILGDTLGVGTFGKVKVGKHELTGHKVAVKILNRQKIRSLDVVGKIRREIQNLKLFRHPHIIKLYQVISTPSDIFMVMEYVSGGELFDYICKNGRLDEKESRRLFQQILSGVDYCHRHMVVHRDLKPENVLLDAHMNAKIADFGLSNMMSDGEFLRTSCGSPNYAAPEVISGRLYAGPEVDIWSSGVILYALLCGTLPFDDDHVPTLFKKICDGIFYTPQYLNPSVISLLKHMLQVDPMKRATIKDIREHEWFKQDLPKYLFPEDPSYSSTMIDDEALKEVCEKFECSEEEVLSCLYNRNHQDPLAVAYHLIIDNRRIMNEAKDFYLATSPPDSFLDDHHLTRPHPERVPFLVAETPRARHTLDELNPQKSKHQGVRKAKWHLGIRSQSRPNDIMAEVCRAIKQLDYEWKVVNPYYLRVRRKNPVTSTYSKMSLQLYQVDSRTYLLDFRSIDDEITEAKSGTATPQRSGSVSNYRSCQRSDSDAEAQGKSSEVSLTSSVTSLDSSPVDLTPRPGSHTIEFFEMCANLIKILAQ
# Summary of the method: (§1)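 Ambit KINOMEscan screen at a single concentration across a 250–400 kinase panel, recorded as percent inhibition. Selectivity was expressed as S(90), the fraction of kinases inhibited >90%.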
# [3] = target: RAC-beta serine/threonine-protein kinase (Homo sapiens) (UniProt P31751); experiment: Inhibition of AKT2 at 1 uM; summary of the method: as §1
# Sequence of RAC-beta serine/threonine-protein kinase (Homo sapiens) (P31751 whole entry): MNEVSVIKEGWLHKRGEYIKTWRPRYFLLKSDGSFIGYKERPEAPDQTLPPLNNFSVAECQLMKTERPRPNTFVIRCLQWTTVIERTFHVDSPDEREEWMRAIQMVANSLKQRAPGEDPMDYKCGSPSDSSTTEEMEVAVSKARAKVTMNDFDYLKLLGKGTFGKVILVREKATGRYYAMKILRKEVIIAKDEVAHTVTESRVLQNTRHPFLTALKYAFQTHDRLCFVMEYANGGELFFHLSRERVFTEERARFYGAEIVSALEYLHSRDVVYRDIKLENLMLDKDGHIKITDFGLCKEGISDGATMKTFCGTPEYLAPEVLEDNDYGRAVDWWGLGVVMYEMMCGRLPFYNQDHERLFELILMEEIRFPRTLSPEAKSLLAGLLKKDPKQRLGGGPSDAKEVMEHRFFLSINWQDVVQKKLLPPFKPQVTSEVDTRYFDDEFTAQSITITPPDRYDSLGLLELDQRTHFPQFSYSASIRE
# [4] = target: T2, Serine/threonine-protein kinase 36 (Homo sapiens) (UniProt Q9NRP7); experiment: Inhibition of STK36 at 1 uM
# T2 sequence (whole entry): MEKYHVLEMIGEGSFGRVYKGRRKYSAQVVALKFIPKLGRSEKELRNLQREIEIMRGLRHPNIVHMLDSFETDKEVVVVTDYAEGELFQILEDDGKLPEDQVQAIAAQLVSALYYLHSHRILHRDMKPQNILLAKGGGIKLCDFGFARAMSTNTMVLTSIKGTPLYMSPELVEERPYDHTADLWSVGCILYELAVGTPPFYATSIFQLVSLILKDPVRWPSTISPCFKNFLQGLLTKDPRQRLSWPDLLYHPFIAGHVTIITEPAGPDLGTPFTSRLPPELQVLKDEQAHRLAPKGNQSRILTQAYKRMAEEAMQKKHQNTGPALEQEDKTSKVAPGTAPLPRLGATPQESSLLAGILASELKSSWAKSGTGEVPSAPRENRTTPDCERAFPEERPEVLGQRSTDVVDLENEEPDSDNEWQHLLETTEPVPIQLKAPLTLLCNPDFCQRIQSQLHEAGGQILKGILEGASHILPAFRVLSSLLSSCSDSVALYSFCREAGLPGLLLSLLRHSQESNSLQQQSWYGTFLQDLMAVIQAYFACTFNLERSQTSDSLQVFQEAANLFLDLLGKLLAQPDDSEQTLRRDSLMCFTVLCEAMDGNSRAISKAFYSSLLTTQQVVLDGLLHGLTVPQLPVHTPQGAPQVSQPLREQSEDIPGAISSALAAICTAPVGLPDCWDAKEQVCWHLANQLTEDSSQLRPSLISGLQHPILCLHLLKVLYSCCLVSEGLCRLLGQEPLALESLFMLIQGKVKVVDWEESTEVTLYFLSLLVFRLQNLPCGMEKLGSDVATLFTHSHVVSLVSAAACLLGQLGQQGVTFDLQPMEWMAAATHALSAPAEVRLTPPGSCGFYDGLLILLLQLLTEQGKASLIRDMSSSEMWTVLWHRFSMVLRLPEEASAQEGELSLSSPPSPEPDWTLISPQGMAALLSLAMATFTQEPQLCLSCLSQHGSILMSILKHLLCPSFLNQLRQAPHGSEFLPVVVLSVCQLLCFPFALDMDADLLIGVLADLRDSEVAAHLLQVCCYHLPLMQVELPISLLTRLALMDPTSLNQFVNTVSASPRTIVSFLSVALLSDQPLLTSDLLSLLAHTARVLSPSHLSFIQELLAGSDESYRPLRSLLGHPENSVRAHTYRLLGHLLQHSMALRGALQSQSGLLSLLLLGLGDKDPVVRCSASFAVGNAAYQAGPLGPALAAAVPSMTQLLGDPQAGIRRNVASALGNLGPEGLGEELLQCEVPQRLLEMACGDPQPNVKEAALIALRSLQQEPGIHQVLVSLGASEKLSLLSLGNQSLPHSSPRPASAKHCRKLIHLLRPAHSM
# [5] = test system: T3, Receptor-type tyrosine-protein kinase FLT3 (Homo sapiens), P36888 [D835Y]; experiment: Inhibition of FLT3 D835Y mutant at 1 uM
# T3 sequence (whole entry): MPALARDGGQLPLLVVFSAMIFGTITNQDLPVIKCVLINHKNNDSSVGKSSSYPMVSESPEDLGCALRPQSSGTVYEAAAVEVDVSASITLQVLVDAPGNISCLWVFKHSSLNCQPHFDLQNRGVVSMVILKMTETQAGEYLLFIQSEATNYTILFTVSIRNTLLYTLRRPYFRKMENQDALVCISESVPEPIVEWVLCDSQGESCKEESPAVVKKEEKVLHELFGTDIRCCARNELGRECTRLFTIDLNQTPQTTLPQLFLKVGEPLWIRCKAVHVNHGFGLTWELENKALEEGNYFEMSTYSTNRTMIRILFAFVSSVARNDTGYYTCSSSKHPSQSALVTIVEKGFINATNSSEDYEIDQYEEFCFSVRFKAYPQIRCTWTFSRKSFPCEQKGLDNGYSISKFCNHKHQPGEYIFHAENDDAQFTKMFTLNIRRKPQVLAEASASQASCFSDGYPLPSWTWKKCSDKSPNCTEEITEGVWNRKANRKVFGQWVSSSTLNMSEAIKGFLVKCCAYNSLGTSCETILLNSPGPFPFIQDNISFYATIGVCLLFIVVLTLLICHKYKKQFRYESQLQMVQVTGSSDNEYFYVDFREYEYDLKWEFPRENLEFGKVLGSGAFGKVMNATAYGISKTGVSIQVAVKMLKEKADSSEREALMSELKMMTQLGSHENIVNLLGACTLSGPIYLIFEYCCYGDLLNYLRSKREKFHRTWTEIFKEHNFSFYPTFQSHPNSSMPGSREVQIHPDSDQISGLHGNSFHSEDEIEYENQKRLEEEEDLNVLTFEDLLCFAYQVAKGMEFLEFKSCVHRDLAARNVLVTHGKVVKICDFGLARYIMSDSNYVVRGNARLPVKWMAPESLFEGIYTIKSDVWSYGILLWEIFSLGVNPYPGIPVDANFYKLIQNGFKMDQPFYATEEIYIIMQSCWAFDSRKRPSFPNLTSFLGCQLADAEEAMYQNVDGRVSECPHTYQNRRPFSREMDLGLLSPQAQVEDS
# Summary of the method: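 Single-concentration screen on the Ambit KINOMEscan platform, run against a panel of 250–400 kinases. Per-kinase inhibition was also summarized as S(90), the fraction of kinases inhibited by more than 90%.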
structure (smiles),measurement,setting,value
CN1CCN(c2ccc(-c3cnc4c(c3)N(Cc3cc(F)ccc3F)CCN4)cn2)CC1,inhibition,[1],< 50%
same,inhibition,[2],< 50%
same,inhibition,[3],< 50%
same,inhibition,[4],< 50%
same,inhibition,[5],80.8%
CC(=O)N1CCN(c2cc(-c3cnc4c(c3)N(Cc3cc(Cl)ccc3C(F)(F)F)CCN4)ccn2)CC1,inhibition,[1],< 50%
same,inhibition,[2],< 50%
same,inhibition,[3],< 50%
same,inhibition,[4],< 50%
same,inhibition,[5],87%
CN1CCN(c2ccc(-c3cnc4c(c3)N(Cc3c(F)ccc(F)c3Cl)CCN4)cn2)CC1,inhibition,[1],< 50%
same,inhibition,[2],< 50%
same,inhibition,[3],< 50%
same,inhibition,[4],< 50%
same,inhibition,[5],< 50%
FC(F)(F)c1ccc(Cl)cc1CN1CCNc2ncc(-c3ccnc(N4CCNCC4)c3)cc21,inhibition,[1],< 50%
same,inhibition,[2],66%
same,inhibition,[3],< 50%
same,inhibition,[4],< 50%
same,inhibition,[5],93%
CN1CCN(c2ccc(-c3cnc4c(c3)N(Cc3cc(Cl)ccc3Cl)CCN4)cn2)CC1,inhibition,[1],< 50%
same,inhibition,[2],< 50%
same,inhibition,[3],< 50%
same,inhibition,[4],< 50%
same,inhibition,[5],87%
O=C(c1ccc(-c2cnc3c(c2)N(Cc2cc(Cl)ccc2C(F)(F)F)CCN3)cc1)N1CCC(N2CCCC2)CC1,inhibition,[1],< 50%
same,inhibition,[2],< 50%
same,inhibition,[3],< 50%
same,inhibition,[5],75.5%
O=C(O)c1ccc(-c2cnc3c(c2)N(Cc2cc(Cl)ccc2C(F)(F)F)CCN3)cc1,inhibition,[1],< 50%
same,inhibition,[2],< 50%
same,inhibition,[3],< 50%
same,inhibition,[5],< 50%
CN1CCN(c2ccc(-c3cnc4c(c3)N(Cc3cc(Cl)ccc3C(F)(F)F)CCN4)cn2)CC1,inhibition,[1],< 50%
same,inhibition,[2],< 50%
same,inhibition,[3],< 50%
same,inhibition,[4],< 50%
same,inhibition,[5],85%
O=C(c1ccc(-c2cnc3c(c2)N(Cc2cc(Cl)ccc2C(F)(F)F)CCN3)cc1)N1CCCCC1,inhibition,[1],< 50%
same,inhibition,[2],< 50%
same,inhibition,[3],< 50%
same,inhibition,[5],< 50%
COC1CCN(C(=O)c2ccc(-c3cnc4c(c3)N(Cc3cc(Cl)ccc3C(F)(F)F)CCN4)cc2)CC1,inhibition,[1],< 50%
same,inhibition,[2],< 50%
same,inhibition,[3],< 50%
same,inhibition,[5],66.7%
